Data: ChEMBL document CHEMBL4334478, “Isolation, Structural Elucidation, Optical Resolution, and Antineuroinflammatory Activity of Phenanthrene and 9,10-Dihydrophenanthrene Derivatives from Bletilla striata” (J Nat Prod, 2019)
pIC50: −log10 of the molar value.

Test system: BV-2
Assay: Antineuroinflammatory activity against mouse BV2 cells assessed as inhibition of LPS-induced NO production incubated for 24 hrs by Griess assay
Format: functional, cell-based
Settings: for pIC50: Mus musculus, BV-2, 24 h, read-out: IC50; call rule not given here
Procedure, shortened: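 Griess read-out of nitrite in LPS-stimulated BV-2 microglia, with cell viability checked in parallel by MTT. Minocycline served as positive control. IC50 values are reported as mean ± SEM.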

COc1c(O)ccc2c1ccc1c(-c3c(O)cc(OC)c4c3ccc3c(OC)c(O)ccc34)c(O)cc(OC)c12
pIC50: 6.00

COc1cc(O)c2c(c1Cc1ccc(O)cc1)CCc1cc(O)ccc1-2
pIC50: 4.52 to 4.92

COc1cc(O)c2c(c1-c1c(OC)cc(O)c3c1CCc1cc(O)ccc1-3)CCc1cc(O)ccc1-2
pIC50: 4.40

COc1cc(O)c(Cc2ccc(O)cc2)c2ccc3cc(O)ccc3c12
pIC50: 4.52

COc1cc(O)cc(CCc2cccc(O)c2)c1-c1c(OC)cc(O)c2c1CCc1cc(O)ccc1-2
pIC50: 5.72

COc1cc(O)cc2c1-c1cc(-c3c(O)cc(OC)c4c3ccc3cc(O)ccc34)c(O)cc1CC2
pIC50: 4.66

COc1cc(O)cc2c1-c1cc(-c3c(O)cc(OC)c4c3CCc3cc(O)ccc3-4)c(O)cc1CC2
pIC50: 4.92

COc1cc2c(ccc3c(-c4c(O)cc(OC)c5c4ccc4cc(O)ccc45)c(O)cc(OC)c32)cc1O
pIC50: 5.30

COc1c(Cc2ccc(O)cc2)c(O)cc2c1-c1ccc(O)cc1CC2
pIC50: 4.46

COc1cc([C@@H]2Oc3cc(OC)c4c(c3[C@H]2CO)CCc2cc(O)ccc2-4)cc(OC)c1O
pIC50: 4.73

COc1cc([C@H]2Oc3cc4c(cc3[C@@H]2COC(C)=O)-c2c(cc(O)cc2OC)CC4)ccc1O
pIC50: 4.61

COc1c(O)c(O)cc2ccc3cc(O)ccc3c12
pIC50: 4.52

COc1ccc2c(ccc3c(Cc4ccc(O)cc4)c(O)cc(OC)c32)c1
pIC50: 4.09

OC[C@H]1O[C@@H](Oc2ccc(Cc3c(O)ccc4c3CCc3cc(O)ccc3-4)cc2)[C@H](O)[C@@H](O)[C@@H]1O
pIC50: 4.75

COc1cc(CCc2cccc(O)c2)c(-c2c(O)cc(O)c3c2CCc2cc(O)ccc2-3)c(OC)c1
pIC50: 4.22

COc1cc(O)c2c(ccc3cc(O)ccc32)c1-c1c(OC)cc(O)c2c1ccc1cc(O)ccc12
IC50 (bv-2): Not Active

COc1ccc2c(c1O)CCc1c(Cc3ccc(O)cc3)c(O)cc(OC)c1-2
pIC50: 4.31

COc1cc(O)cc2c1-c1ccc(O)cc1CC2
pIC50: 4.82

COc1cc(O)c(-c2c(O)cc(OC)c3c2ccc2cc(O)ccc23)c2c1-c1ccc(O)cc1CC2 [CIRRHOPETALANTHRIN]
pIC50: 4.33

COc1c(O)cc2c(c1OC)-c1ccc(O)cc1CC2 [ERIANTHRIDIN]
pIC50: 4.03

CN(C)c1ccc(O)c2c1C[C@H]1C[C@H]3[C@H](N(C)C)C(O)=C(C(N)=O)C(=O)[C@@]3(O)C(O)=C1C2=O [MINOCYCLINE]
pIC50: 4.45 to 4.57
